Measurements taken from ChEMBL document CHEMBL1817648, “Synthesis and in vitro antibacterial activity of a series of novel gatifloxacin derivatives” (Eur J Med Chem, 2011).
≈ marks a conversion by molar mass, not a printed value.

How the values were obtained:
[1] = Cytotoxicity against african green monkey Vero cells after 72 hrs by MTT assay; assay type: cell-based; conditions: chlorocebus sabaeus
How it was run: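 Vero cells were kept in Minimum Essential Medium with Earle's salts plus 10% fetal bovine serum at 37 °C under 5% CO₂. Cells were seeded at 1 × 10⁴ per well and allowed to recover 24 h. Medium was then replaced with assay medium containing compound or no drug, and cells were exposed for 72 h. CC₅₀ is the 50% cellular cytotoxic concentration.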

Staphylococcus aureus [2] = assay: Antibacterial activity against Staphylococcus aureus ATCC 25923 after 18 to 24 hrs by NCCLS M100-S11 two fold serial dilution method; assay type: functional; conditions: ATCC25923
Staphylococcus aureus [3] = assay: Antibacterial activity against methicillin-resistant Staphylococcus aureus 08-1 after 18 to 24 hrs by NCCLS M100-S11 two fold serial dilution method; assay type: functional
How it was run: (§1)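 Two-fold serial dilution in agar medium. MIC read as the lowest concentration giving complete inhibition of bacterial growth after incubation at 35 °C for 18–24 h.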

Staphylococcus aureus [4] = assay: Antibacterial activity against methicillin-sensitive Staphylococcus aureus 08-1 after 18 to 24 hrs by NCCLS M100-S11 two fold serial dilution method; assay type: functional
[5] = test system: Staphylococcus epidermidis; assay: Antibacterial activity against methicillin-resistant Staphylococcus epidermidis 09-4 after 18 to 24 hrs by NCCLS M100-S11 two fold serial dilution method; assay type: functional; how it was run: as §1
[6] = test system: Staphylococcus epidermidis; assay: Antibacterial activity against methicillin-sensitive Staphylococcus epidermidis 09-3 after 18 to 24 hrs by NCCLS M100-S11 two fold serial dilution method; assay type: functional; how it was run: as §1
[7] = test system: Staphylococcus epidermidis; assay: Antibacterial activity against methicillin-sensitive Staphylococcus epidermidis 09-6 after 18 to 24 hrs by NCCLS M100-S11 two fold serial dilution method; assay type: functional; how it was run: as §1
Streptococcus pneumoniae [8] = assay: Antibacterial activity against Streptococcus pneumoniae 08-2 after 18 to 24 hrs by NCCLS M100-S11 two fold serial dilution method; assay type: functional
Streptococcus pneumoniae [9] = assay: Antibacterial activity against Streptococcus pneumoniae 08-4 after 18 to 24 hrs by NCCLS M100-S11 two fold serial dilution method; assay type: functional
Enterococcus faecium [10] = assay: Antibacterial activity against Enterococcus faecium 08-2 after 18 to 24 hrs by NCCLS M100-S11 two fold serial dilution method; assay type: functional
Enterococcus faecium [11] = assay: Antibacterial activity against Enterococcus faecium 08-7 after 18 to 24 hrs by NCCLS M100-S11 two fold serial dilution method; assay type: functional
Enterococcus faecalis [12] = assay: Antibacterial activity against Enterococcus faecalis 08-10 after 18 to 24 hrs by NCCLS M100-S11 two fold serial dilution method; assay type: functional
Enterococcus faecalis [13] = assay: Antibacterial activity against Enterococcus faecalis 08-12 after 18 to 24 hrs by NCCLS M100-S11 two fold serial dilution method; assay type: functional
Escherichia coli [14] = assay: Antibacterial activity against Escherichia coli ATCC 25922 after 18 to 24 hrs by NCCLS M100-S11 two fold serial dilution method; assay type: functional; conditions: ATCC25922
Escherichia coli [15] = assay: Antibacterial activity against Escherichia coli 08-21 after 18 to 24 hrs by NCCLS M100-S11 two fold serial dilution method; assay type: functional
Escherichia coli [16] = assay: Antibacterial activity against Escherichia coli 08-22 after 18 to 24 hrs by NCCLS M100-S11 two fold serial dilution method; assay type: functional
Klebsiella pneumoniae [17] = assay: Antibacterial activity against Klebsiella pneumoniae 09-22 after 18 to 24 hrs by NCCLS M100-S11 two fold serial dilution method; assay type: functional
Pseudomonas aeruginosa [18] = assay: Antibacterial activity against Pseudomonas aeruginosa ATCC 27853 after 18 to 24 hrs by NCCLS M100-S11 two fold serial dilution method; assay type: functional
Pseudomonas aeruginosa [19] = assay: Antibacterial activity against Pseudomonas aeruginosa 09-32 after 18 to 24 hrs by NCCLS M100-S11 two fold serial dilution method; assay type: functional
Pseudomonas aeruginosa [20] = assay: Antibacterial activity against Pseudomonas aeruginosa 09-33 after 18 to 24 hrs by NCCLS M100-S11 two fold serial dilution method; assay type: functional
Pseudomonas aeruginosa [21] = assay: Antibacterial activity against Pseudomonas aeruginosa 09-34 after 18 to 24 hrs by NCCLS M100-S11 two fold serial dilution method; assay type: functional
Klebsiella pneumoniae [22] = assay: Antibacterial activity against Klebsiella pneumoniae 09-23 after 18 to 24 hrs by NCCLS M100-S11 two fold serial dilution method; assay type: functional

Structure (SMILES) | CC50 at 72 h [1] [µg/mL] | MIC (Staphylococcus aureus [2]) [µg/mL] | MIC (Staphylococcus aureus [3]) [µg/mL] | MIC (Staphylococcus aureus [4]) [µg/mL] | MIC [5] [µg/mL] | MIC [6] [µg/mL] | MIC [7] [µg/mL] | MIC (Streptococcus pneumoniae [8]) [µg/mL] | MIC (Streptococcus pneumoniae [9]) [µg/mL] | MIC (Enterococcus faecium [10]) [µg/mL] | MIC (Enterococcus faecium [11]) [µg/mL] | MIC (Enterococcus faecalis [12]) [µg/mL] | MIC (Enterococcus faecalis [13]) [µg/mL] | MIC (Escherichia coli [14]) [µg/mL] | MIC (Escherichia coli [15]) [µg/mL] | MIC (Escherichia coli [16]) [µg/mL] | MIC (Klebsiella pneumoniae [17]) [µg/mL] | MIC (Pseudomonas aeruginosa [18]) [µg/mL] | MIC (Pseudomonas aeruginosa [19]) [µg/mL] | MIC (Pseudomonas aeruginosa [20]) [µg/mL] | also measured
COc1c(N2CCN(C/C(C)=N/NC(N)=O)C(C)C2)c(F)cc2c(=O)c(C(=O)O)cn(C3CC3)c12 (configuration not stated) | 500 (≈ 1020 µM) | 4 (≈ 8.19 µM) | 2 (≈ 4.09 µM) | > 128 | 2 (≈ 4.09 µM) | 2 (≈ 4.09 µM) | 1 (≈ 2.05 µM) | 64 (≈ 131 µM) | 2 (≈ 4.09 µM) | > 128 | > 128 | > 128 | > 128 | > 128 | > 128 | > 128 | > 128 | > 128 | 64 (≈ 131 µM) | > 128 | MIC (Pseudomonas aeruginosa [21]): > 128 µg/mL; MIC (Klebsiella pneumoniae [22]): > 128 µg/mL
COc1c(N2CCN(C/C(C)=N/NC(C)=O)C(C)C2)c(F)cc2c(=O)c(C(=O)O)cn(C3CC3)c12 (configuration not stated) | 707 (≈ 1450 µM) | 0.25 (≈ 0.513 µM) | 0.25 (≈ 0.513 µM) | 0.25 (≈ 0.513 µM) | 0.25 (≈ 0.513 µM) | 0.25 (≈ 0.513 µM) | 0.25 (≈ 0.513 µM) | 8 (≈ 16.4 µM) | 0.25 (≈ 0.513 µM) | 16 (≈ 32.8 µM) | 16 (≈ 32.8 µM) | 16 (≈ 32.8 µM) | 16 (≈ 32.8 µM) | 8 (≈ 16.4 µM) | 16 (≈ 32.8 µM) | 16 (≈ 32.8 µM) | 0.25 (≈ 0.513 µM) | 4 (≈ 8.2 µM) | 0.25 (≈ 0.513 µM) | 64 (≈ 131 µM) | MIC (Pseudomonas aeruginosa [21]): 2 µg/mL (≈ 4.1 µM); MIC (Klebsiella pneumoniae [22]): 4 µg/mL (≈ 8.2 µM)
COc1c(N2CCN(C/C(C)=N/NC(=O)c3ccncc3)C(C)C2)c(F)cc2c(=O)c(C(=O)O)cn(C3CC3)c12 (configuration not stated) | 250 (≈ 454 µM) | 2 (≈ 3.63 µM) | 32 (≈ 58.1 µM) | 2 (≈ 3.63 µM) | 2 (≈ 3.63 µM) | 0.25 (≈ 0.454 µM) | 0.25 (≈ 0.454 µM) | 32 (≈ 58.1 µM) | 4 (≈ 7.26 µM) | 64 (≈ 116 µM) | 64 (≈ 116 µM) | 128 (≈ 232 µM) | 128 (≈ 232 µM) | 16 (≈ 29.1 µM) | 128 (≈ 232 µM) | 64 (≈ 116 µM) | 16 (≈ 29.1 µM) | 4 (≈ 7.26 µM) | 4 (≈ 7.26 µM) | 128 (≈ 232 µM) | MIC (Pseudomonas aeruginosa [21]): 32 µg/mL (≈ 58.1 µM); MIC (Klebsiella pneumoniae [22]): 32 µg/mL (≈ 58.1 µM)
COc1c(N2CCN(C/C(C)=N/Nc3ccccc3)C(C)C2)c(F)cc2c(=O)c(C(=O)O)cn(C3CC3)c12 (configuration not stated) | 11.1 (≈ 21.2 µM) | 0.125 (≈ 0.24 µM) | 0.125 (≈ 0.24 µM) | 0.125 (≈ 0.24 µM) | 0.25 (≈ 0.479 µM) | 0.25 (≈ 0.479 µM) | 0.25 (≈ 0.479 µM) | 0.25 (≈ 0.479 µM) | 0.25 (≈ 0.479 µM) | 4 (≈ 7.67 µM) | 4 (≈ 7.67 µM) | 4 (≈ 7.67 µM) | 4 (≈ 7.67 µM) | 0.5 (≈ 0.959 µM) | 4 (≈ 7.67 µM) | 0.25 (≈ 0.479 µM) | 0.25 (≈ 0.479 µM) | 2 (≈ 3.83 µM) | 0.25 (≈ 0.479 µM) | 4 (≈ 7.67 µM) | MIC (Pseudomonas aeruginosa [21]): 0.25 µg/mL (≈ 0.479 µM); MIC (Klebsiella pneumoniae [22]): 0.125 µg/mL (≈ 0.24 µM)
COc1c(N2CCN(C/C(C)=N/O)C(C)C2)c(F)cc2c(=O)c(C(=O)O)cn(C3CC3)c12 (configuration not stated) | 177 (≈ 396 µM) | 0.25 (≈ 0.56 µM) | > 128 | 0.25 (≈ 0.56 µM) | 0.25 (≈ 0.56 µM) | 0.25 (≈ 0.56 µM) | 0.25 (≈ 0.56 µM) | 128 (≈ 287 µM) | 0.25 (≈ 0.56 µM) | > 128 | > 128 | > 128 | > 128 | 128 (≈ 287 µM) | > 128 | > 128 | > 128 | 32 (≈ 71.7 µM) | 32 (≈ 71.7 µM) | > 128 | MIC (Pseudomonas aeruginosa [21]): > 128 µg/mL; MIC (Klebsiella pneumoniae [22]): > 128 µg/mL
COc1c(N2CCN(CC/C(C)=N/O)C(C)C2)c(F)cc2c(=O)c(C(=O)O)cn(C3CC3)c12 (configuration not stated) | 44.2 (≈ 96 µM) | 2 (≈ 4.34 µM) | 32 (≈ 69.5 µM) | 32 (≈ 69.5 µM) | 0.25 (≈ 0.543 µM) | 0.25 (≈ 0.543 µM) | 0.25 (≈ 0.543 µM) | 32 (≈ 69.5 µM) | 4 (≈ 8.69 µM) | 64 (≈ 139 µM) | 64 (≈ 139 µM) | > 128 | > 128 | 16 (≈ 34.7 µM) | 64 (≈ 139 µM) | 64 (≈ 139 µM) | 64 (≈ 139 µM) | 8 (≈ 17.4 µM) | 4 (≈ 8.69 µM) | > 128 | MIC (Pseudomonas aeruginosa [21]): 8 µg/mL (≈ 17.4 µM); MIC (Klebsiella pneumoniae [22]): 8 µg/mL (≈ 17.4 µM)
